{
  "source": "paper PMC5768141",
  "about": "(Journal of natural products, 2017)",
  "key": {"[1]": {"system": "MOE^LOW murine oviductal epithelial cells", "assay": "Cell viability assay", "assay_type": "cell-based", "details": "Mus musculus, 72 h, read-out: IC50 against MOE^LOW"}, "[2]": {"system": "MOE^HIGH murine oviductal epithelial cells", "assay": "Cell viability assay", "assay_type": "cell-based", "details": "Mus musculus, 72 h, read-out: IC50 against MOE^HIGH"}, "OVCAR3 cells [3]": {"system": "OVCAR3 cells", "assay": "Cell cycle assay", "assay_type": "cell-based, human", "details": "OVCAR3, 72 h"}, "OVCAR3 cells [4]": {"system": "OVCAR3 cells", "assay": "Immunoblot analysis with densitometry", "assay_type": "cell-based, human", "details": "for ERK activation (phosphorylated ERK) / p53 expression: OVCAR3, 100 nM; for p53 expression: 72 h; for Bcl-xL expression / Cleaved PARP level / Cleaved caspase 3 level / Mcl-1 expression / p21 protein expression: OVCAR3, western blot densitometry", "in_short": "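OVCAR3 cells exposed to test compound (100 nM, 72 h). Lysed in RIPA buffer on ice for 15 min, then spun at 14,000 g, 4 °C, 15 min. Protein quantified by BCA; 25 μg per lane run on SDS-PAGE and transferred to PVDF. Blocked in 5% milk/TBST for 1 h at RT, primary antibody overnight at 4 °C, secondary 30 min. Chemiluminescent detection, ImageJ densitometry, n = 3.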"}, "OVSAHO cells [5]": {"system": "OVSAHO cells", "assay": "Immunoblot analysis with densitometry", "assay_type": "cell-based, human", "details": "for ERK activation (phosphorylated ERK): 100 nM; for p21 protein expression: western blot; for Cleaved PARP expression level: western blot densitometry"}, "OVCA432 cells": {"system": "OVCA432 cells", "assay": "Immunoblot analysis", "assay_type": "cell-based, human"}, "hERG channels": {"system": "hERG channels", "details": "cited from earlier work"}, "[6]": {"system": "OVCAR3 human ovarian cancer cells", "assay": "Cell viability assay", "assay_type": "cell-based", "details": "OVCAR-3, 72 h, read-out: IC50 against OVCAR3"}, "OVCAR8 cells": {"system": "OVCAR8 cells", "assay": "Cell viability assay", "assay_type": "cell-based", "details": "Homo sapiens, OVCAR-8, 72 h, read-out: IC50 against OVCAR8"}, "[7]": {"system": "Na^+/K^+-ATPase (adenosine 5′-triphosphatase from porcine cerebral cortex)", "assay": "Na^+/K^+-ATPase activity assay", "assay_type": "biochemical", "details": "various concentrations, 15 min at 37 °C", "in_short": "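The Na+/K+-ATPase from porcine cerebral cortex, in assay buffer, was mixed with DMSO or test compound in DMSO, and ATP was added to start the reaction. After 15 min at 37 °C, ADP-Glo reagent stopped the reaction and depleted ATP over 40 min at room temperature. Detection reagent then converted ADP to ATP over 60 min, and ATP was read by luciferin/luciferase luminescence.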"}, "OVCAR3 cells [8]": {"system": "OVCAR3 cells", "assay": "Clonogenic assay", "assay_type": "cell-based, human", "details": "OVCAR3, 21 days, treated every three days", "in_short": "(§1)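 Cells in RPMI 1640 with 10% FBS were plated at 200 cells per 60 mm dish and grown 21 days. Test compound or solvent control was given every three days. Colonies were fixed with 4% (w/v) paraformaldehyde, stained with 0.04% (w/v) crystal violet for 30 min at room temperature, imaged and counted by image analysis. Three biological replicates.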"}, "OVSAHO cells [9]": {"system": "OVSAHO cells", "assay": "Clonogenic assay", "assay_type": "cell-based, human", "details": "21 days, treated every three days", "in_short": "as §1"}, "OVCAR3 cells [10]": {"system": "OVCAR3 cells", "assay": "Soft agar colony formation assay", "assay_type": "cell-based, human", "details": "OVCAR3, 21 days, vs DMSO control", "in_short": "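OVCAR3 cells, cultured in RPMI 1640 with 10% FBS, were suspended at 1.5 × 10^4 cells in 0.35% w/v top agar over a 0.5% w/v base agar layer. They were grown 21 days with the medium changed every three days. Colonies were imaged by microscopy and counted by image analysis. Three biological replicates.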"}, "OVSAHO cells [11]": {"system": "OVSAHO cells", "assay": "Soft agar colony formation assay", "assay_type": "cell-based, human", "details": "21 days, vs DMSO control", "in_short": "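OVSAHO cells (1.5 × 104) suspended in 0.35% w/v agar over a 0.5% w/v base agar layer, with test compound or solvent control. Grown 21 days with medium changed every three days. Colonies imaged by microscopy and counted by image analysis; three biological replicates.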"}, "[12]": {"system": "OVCAR3 ovarian cancer cells", "details": "cited from earlier work"}, "[13]": {"system": "MDA-MB-231 breast cancer cells", "details": "cited from earlier work"}, "HT-29 colon cancer cells": {"system": "HT-29 colon cancer cells", "details": "cited from earlier work"}, "KB nasopharyngeal cells": {"system": "KB nasopharyngeal cells", "details": "cited from earlier work"}, "[14]": {"system": "normal human colon CCD-112CoN cells", "details": "cited from earlier work"}, "[15]": {"system": "normal human peripheral blood mononuclear cells", "details": "cited from earlier work"}},
  "data": [
    {"smiles": "C[C@H]1O[C@@H](O[C@H]2[C@@H](O)C[C@H](O[C@H]3[C@@H](O)C[C@H](O[C@H]4CC[C@@]5(C)[C@H](CC[C@@H]6[C@@H]5CC[C@]5(C)[C@@H](C7=CC(=O)OC7)CC[C@]65O)C4)O[C@@H]3C)O[C@@H]2C)C[C@H](O)[C@@H]1O", "note": "[digitoxin, reference compound]", "values": [
      {"measurement": "IC50", "setting": "[1]", "value": "> 50", "unit": "µM"},
      {"measurement": "IC50", "setting": "[2]", "value": "> 50", "unit": "µM"},
      {"measurement": "Cell cycle distribution", "setting": "OVCAR3 cells [3]", "value": "accumulation of cells in the G2/M phase"},
      {"measurement": "ERK activation (phosphorylated ERK)", "setting": "OVCAR3 cells [4]", "value": "induced activation of ERK"},
      {"measurement": "p53 expression", "setting": "OVCAR3 cells [4]", "value": "disappearance of p53"},
      {"measurement": "Bcl-xL expression", "setting": "OVCAR3 cells [4]", "value": "decrease in Bcl-xL after treatment was not statistically significant"},
      {"measurement": "Cleaved PARP level", "setting": "OVCAR3 cells [4]", "value": "significantly higher levels of cleaved PARP"},
      {"measurement": "Cleaved caspase 3 level", "setting": "OVCAR3 cells [4]", "value": "significant increase in cleaved caspase 3"},
      {"measurement": "Mcl-1 expression", "setting": "OVCAR3 cells [4]", "value": "expressed less Mcl-1 than control cells"},
      {"measurement": "p21 protein expression", "setting": "OVCAR3 cells [4]", "value": "expressed more p21 protein than the control"},
      {"measurement": "ERK activation (phosphorylated ERK)", "setting": "OVSAHO cells [5]", "value": "induced activation of ERK"},
      {"measurement": "p21 protein expression", "setting": "OVSAHO cells [5]", "value": "significant increase in p21 expression"},
      {"measurement": "Cleaved PARP expression level", "setting": "OVSAHO cells [5]", "value": "higher than the levels in control cells"},
      {"measurement": "p53 expression", "setting": "OVCA432 cells", "value": "decreased expression of p53"},
      {"measurement": "Interaction with hERG channels and hERG trafficking", "setting": "hERG channels", "value": "reported to interact with hERG channels and hERG trafficking"}
    ]},
    {"smiles": "CO[C@H]1[C@H](O[C@H]2CC[C@]3(C=O)[C@H]4CC[C@]5(C)[C@@H](C6=CC(=O)OC6)CC[C@]5(O)[C@@H]4CC[C@]3(O)C2)O[C@H](C)[C@H](O)[C@@H]1OC", "note": "[(+)-strebloside, (+)-Strebloside]", "values": [
      {"measurement": "IC50", "setting": "[6]", "value": 0.134, "unit": "µM"},
      {"measurement": "IC50", "setting": "OVCAR8 cells", "value": 0.0911, "unit": "µM"},
      {"measurement": "IC50", "setting": "[1]", "value": "> 50", "unit": "µM"},
      {"measurement": "IC50", "setting": "[2]", "value": "> 50", "unit": "µM"},
      {"measurement": "Inhibition of Na^+/K^+-ATPase activity", "setting": "[7]", "value": "inhibited Na^+/K^+-ATPase activity in a concentration-dependent manner"},
      {"measurement": "2D colony formation", "setting": "OVCAR3 cells [8]", "value": "neither OVCAR3 nor OVSAHO cells formed colonies"},
      {"measurement": "2D colony formation", "setting": "OVSAHO cells [9]", "value": "neither OVCAR3 nor OVSAHO cells formed colonies"},
      {"measurement": "Soft agar colony formation (anchorage-independent growth)", "setting": "OVCAR3 cells [10]", "value": "formed significantly less soft agar colonies than a DMSO control"},
      {"measurement": "Soft agar colony formation (anchorage-independent growth)", "setting": "OVSAHO cells [11]", "value": "no difference was detected"},
      {"measurement": "Cell cycle distribution", "setting": "OVCAR3 cells [3]", "value": "induced an accumulation of cells in the G2/M phase"},
      {"measurement": "ERK activation (phosphorylated ERK)", "setting": "OVCAR3 cells [4]", "value": "induced activation of ERK"},
      {"measurement": "p53 expression", "setting": "OVCAR3 cells [4]", "value": "disappearance of p53"},
      {"measurement": "Bcl-xL expression", "setting": "OVCAR3 cells [4]", "value": "decrease in Bcl-xL after treatment was not statistically significant"},
      {"measurement": "Cleaved PARP level", "setting": "OVCAR3 cells [4]", "value": "significantly higher levels of cleaved PARP"},
      {"measurement": "Cleaved caspase 3 level", "setting": "OVCAR3 cells [4]", "value": "significant increase in cleaved caspase 3"},
      {"measurement": "Mcl-1 expression", "setting": "OVCAR3 cells [4]", "value": "expressed less Mcl-1 than control cells"},
      {"measurement": "p21 protein expression", "setting": "OVCAR3 cells [4]", "value": "expressed more p21 protein than the control"},
      {"measurement": "ERK activation (phosphorylated ERK)", "setting": "OVSAHO cells [5]", "value": "induced activation of ERK"},
      {"measurement": "p21 protein expression", "setting": "OVSAHO cells [5]", "value": "significant increase in p21 expression"},
      {"measurement": "Cleaved PARP expression level", "setting": "OVSAHO cells [5]", "value": "higher than the levels in control cells"},
      {"measurement": "p53 expression", "setting": "OVCA432 cells", "value": "decreased expression of p53"},
      {"measurement": "In vivo potency in hollow fiber assay", "setting": "[12]", "value": "significant potency in vivo"},
      {"measurement": "In vivo potency in hollow fiber assay", "setting": "[13]", "value": "significant potency in vivo"},
      {"measurement": "Cytotoxicity", "setting": "HT-29 colon cancer cells", "value": "potent cytotoxicity"},
      {"measurement": "Cytotoxicity", "setting": "KB nasopharyngeal cells", "value": "potent cytotoxicity"},
      {"measurement": "Toxicity compared with digoxin", "setting": "[14]", "value": "not as toxic as digoxin"},
      {"measurement": "Toxicity compared with digoxin", "setting": "[15]", "value": "not as toxic as digoxin"}
    ]}
  ]
}
